# “And” between values parts separate entries of the source, which are not always exact repeats. Identical values can stand only once. Like-named read-outs stand apart in the source and are kept apart here. Positions of bridges follow the written chain, without caps; N, C: chain ends. No end group written: not given here.
# Experiments:
# [1] = system: strips of rat uterus; format: cell-based; settings: for anti-oxytocic potency, times less potent than the mother compound III: in vitro uterus test
# Method in brief: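 Wistar rats were brought into estrus by estrogen injection 48 h before use. After decapitation, uterine horns were cut longitudinally and mounted in an organ bath without Mg2+, and isometric contraction height was recorded. Oxytocin standard, with or without test compound, or test compound alone was dosed cumulatively in doubling concentrations at 1 min intervals until maximal response. Results are agonist IU/mg or antagonist pA2, using uteri from 3–5 rats, mean ± SEM.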
# [2] = system: arterial blood pressure (pressor response to AVP); test: vasopressor test in phenoxybenzamine-treated male rats under urethane anesthesia; format: in vivo, rat; settings: for Pressor pA2 (antagonist) / pressor activity (in words): rat; for Pressor pA2 (antagonist): i.v., antagonist 1 min before AVP; for Pressor IU/mg or pA2 (0 = no activity): 0 means no activity up to the dose of 0.15 mg/kg of experimental animal; for pressor activity (in words): in vivo
# Method in brief: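 Male Wistar rats were pretreated with phenoxybenzamine and anesthetized with urethane, and arterial blood pressure was recorded. AVP standard was given as single femoral-vein injections to build dose–response curves with and without antagonist, which was given 1 min earlier. Results are IU/mg for agonists or pA2 for antagonists, with distribution volume taken as 67 ml/kg. Inactivity means no response up to 0.15 mg/kg. 3–5 experiments, mean ± SEM.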
# [3] = system: conscious male rats (antidiuresis); test: antidiuretic test on conscious male rats; format: in vivo, rat; settings: for antidiuretic activity (in words): rat, in vivo; for Antidiuretic IU/mg: single value given, no level given; for Antidiuretic IU/mg (200 min): level t1/2 200 min (in parentheses); for Antidiuretic IU/mg (200 min) / Antidiuretic IU/mg 60 min: s.c., AVP taken as 465 IU/mg; for Antidiuretic IU/mg 60 min: threshold level t1/2 60 min
# Method in brief: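 Fasted (16 h) conscious male Wistar rats given a tap-water load of 4% body weight by stomach catheter. Test compound or saline was then injected s.c. (0.001–100 nmol/kg), and urine was collected for 5 h in metabolic cages. The half-excretion time t1/2 was plotted against dose. […] Groups were 4–5 rats, with 2–3 independent days per dose.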
# [4] = system: strips of rat uterus; settings: cited from earlier work
# [5] = system: arterial blood pressure (pressor response to AVP); settings: cited from earlier work
# [6] = system: conscious male rats (antidiuresis); settings: cited from earlier work; for Antidiuretic IU/mg (200 min): 200 min level; for Antidiuretic IU/mg 60 min: threshold level 60 min; for Antidiuretic IU/mg: single value, ref Lebl (1987)
# [7] = rat uterus strips, no Mg2+, average ± SEM, n = 3–5
# [8] = ref Melin et al. (1986), Manning et al. (1995)
substance,measurement,setting,value
"[Cpa^1,cis-Apc^2]OT [XIV]",Uterotonic in vitro no Mg2+ pA2 (anti-oxytocic),[1]; [7],pA2 = 7.97 + 0.24
same,Pressor pA2 (antagonist),[2],pA2 ~ 6.73
"[Mpa^1,cis-Apc^2]OT [XIII]",Uterotonic in vitro no Mg2+ pA2 (anti-oxytocic),[1]; [7],pA2 = 8.11 + 0.18
same,Uterotonic in vitro no Mg2+ pA2 (anti-oxytocic),"[1]; rat uterus strips, no Mg2+, average ± SEM, n = 3–5, listed as [Mpa^1,cis-Apc^2]OT",8.11
same,Pressor pA2 (antagonist),[2],pA2 ~ 6.0
same,antidiuretic activity (in words),[3],inactive
same,Antidiuretic IU/mg,[3],0 IU/mg
"Aba[cis-Apc^2,Val^4]AVP [XI]","anti-oxytocic potency, times less potent than the mother compound III",[1],~10 times
same,Pressor IU/mg or pA2 (0 = no activity),[2],0
same,pressor activity (in words),[2],eliminated its effect on blood pressure
same,Antidiuretic IU/mg,[3],0 IU/mg
"[Cpa^1,Acc^2]AVP",Uterotonic in vitro no Mg2+ pA2,[4]; ref Jastrzębska et al. (2003),7.33
[cis-Apc^2]OT [XII],Uterotonic in vitro no Mg2+ pA2 (anti-oxytocic),[1]; [7],pA2 = 7.89 + 0.07
same,Pressor pA2 (antagonist),[2],pA2 ~ 5.75
same,pressor activity (in words),[2],weak
"[Acc^2,Val^4]AVP",Uterotonic in vitro no Mg2+ pA2,[4]; ref Kowalczyk et al. (2004),pA2 = 6.9
same,Pressor IU/mg,[5]; ref Kowalczyk et al. (2004),0.9 ± 0.30 IU/mg
same,Antidiuretic IU/mg (200 min),[6]; ref Kowalczyk et al. (2004),"23,000 IU/mg"
same,Antidiuretic IU/mg 60 min,[6]; ref Kowalczyk et al. (2004),"2,300 IU/mg"
"[Mpa^1,cis-Apc^2,D-Arg^8]VP [VI]",Pressor pA2 (antagonist),[2],pA2 ~ 7.1
same,Antidiuretic IU/mg (200 min),[3],"1,000 IU/mg"
same,Antidiuretic IU/mg 60 min,[3],5 IU/mg
"[Mpa^1,Acc^2]AVP",Uterotonic in vitro no Mg2+ pA2,[4]; ref Kowalczyk et al. (2004),~5.6
same,Uterotonic in vitro no Mg2+ IU/mg,"[4]; value in parentheses, ref Kowalczyk et al. (2004)",0.7 IU/mg
same,Pressor IU/mg,[5]; ref Kowalczyk et al. (2004),17.2 ± 0.8 IU/mg
same,Antidiuretic IU/mg (200 min),[6]; ref Kowalczyk et al. (2004),"50,000 IU/mg"
same,Antidiuretic IU/mg 60 min,[6]; ref Kowalczyk et al. (2004),"4,500 IU/mg"
oxytocin [OT],Uterotonic in vitro no Mg2+ IU/mg,[4]; ref Lebl (1987),450 IU/mg
same,Pressor IU/mg,[5]; ref Lebl (1987),5 IU/mg
same,Antidiuretic IU/mg,[6],5 IU/mg
"[cis-Apc^2,D-Arg^8]VP",Pressor pA2 (antagonist),[2],pA2 ~ 7.1
same,Antidiuretic IU/mg (200 min),[3],200 IU/mg
same,antidiuretic activity (in words),[3],negligible
same,antidiuretic potency relative to AVP,[3]; t1/2 level of 200 min,about 43%
same,Antidiuretic IU/mg 60 min,[3],1 IU/mg
"d[D-Tyr(Et)^2,Thr^4]OVT [Atosiban]",Uterotonic in vitro no Mg2+ pA2,[4]; [8],7.71 and 7.71 ± 0.05
same,Pressor pA2,[5]; [8],pA2 = 6.14 ± 0.02
same,Antidiuretic pA2,[6]; [8],pA2 = 5.9
"t-Bba[cis-Apc^2,Val^4]AVP [IX]",Uterotonic in vitro no Mg2+ IU/mg (agonist),[1]; [7],10.1 ± 3.8 IU/mg and 10.1 + 3.8 IU/mg
same,Pressor IU/mg or pA2 (0 = no activity),[2],0
same,pressor activity (in words),[2],eliminated its effect on blood pressure
same,Antidiuretic IU/mg (200 min),[3],< 0.5 IU/mg
same,Antidiuretic IU/mg 60 min,[3],< 0.01 IU/mg
"[Cpa^1,cis-Apc^2]AVP [VII]",Uterotonic in vitro no Mg2+ pA2 (anti-oxytocic),[1]; [7],pA2 = 7.85 + 0.14
same,Pressor pA2 (antagonist),[2],pA2 ~ 6.2
same,pressor activity (in words),[2],weak and low antagonistic activity
same,Antidiuretic IU/mg (200 min),[3],1 IU/mg
same,antidiuretic activity (in words),[3],negligible
same,Antidiuretic IU/mg 60 min,[3],0.05 IU/mg
[Mpa^1]OT,Uterotonic in vitro no Mg2+ IU/mg,[4]; ref Lebl (1987),803 IU/mg
same,Pressor IU/mg,[5]; ref Lebl (1987),1.44 IU/mg
same,Antidiuretic IU/mg,[6],19 IU/mg
"Hba[cis-Apc^2,Val^4]AVP [X]","anti-oxytocic potency, times less potent than the mother compound III",[1],about 4 times
same,Antidiuretic IU/mg (200 min),[3],< 0.5 IU/mg
same,Antidiuretic IU/mg 60 min,[3],< 0.01 IU/mg
"arginine vasopressin (CYFQNCPRG-NH2; disulfide 1-6; UniProt P01185 20-28, looked up) [AVP]",Uterotonic in vitro no Mg2+ IU/mg,[4]; ref Lebl (1987),17 IU/mg
same,Pressor IU/mg,[5]; ref Lebl (1987),412 IU/mg
same,Antidiuretic IU/mg,[6],465 IU/mg
"Aca[cis-Apc^2,Val^4]AVP [VIII]",Pressor IU/mg or pA2 (0 = no activity),[2],0
same,pressor activity (in words),[2],eliminated its effect on blood pressure
same,Antidiuretic IU/mg (200 min),[3],< 0.5 IU/mg
same,Antidiuretic IU/mg 60 min,[3],< 0.01 IU/mg
[Acc^2]AVP,Uterotonic in vitro no Mg2+ pA2,[4]; ref Jastrzębska et al. (2003),pA2 ~ 5.6
same,Pressor IU/mg,[5]; ref Jastrzębska et al. (2003),56.6 IU/mg
same,Antidiuretic IU/mg (200 min),[6]; ref Jastrzębska et al. (2003),"~9,300 IU/mg"
same,Antidiuretic IU/mg 60 min,[6]; ref Jastrzębska et al. (2003),750–900 IU/mg

# Source: publication PMC3397136 (Amino Acids, 2011)
